Sampled rows, rich in hits. Any-hit rate of the full collection: about 1.5%.
ABCG2 inh: inhibitors of human ABCG2 transporter, ABCB1 counter-screen. Q9UNQ0. IgMXP3 cells, JC-1 efflux, flow cytometry. inhibition, % at 6.6 µM. actives 0.1% (n = 190,000). AID 1325;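 active means inhibition above 80%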;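 further: 0% = DMSO and 100% = nicardipine control wells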
Target sequence (Q9UNQ0 whole entry, looked up): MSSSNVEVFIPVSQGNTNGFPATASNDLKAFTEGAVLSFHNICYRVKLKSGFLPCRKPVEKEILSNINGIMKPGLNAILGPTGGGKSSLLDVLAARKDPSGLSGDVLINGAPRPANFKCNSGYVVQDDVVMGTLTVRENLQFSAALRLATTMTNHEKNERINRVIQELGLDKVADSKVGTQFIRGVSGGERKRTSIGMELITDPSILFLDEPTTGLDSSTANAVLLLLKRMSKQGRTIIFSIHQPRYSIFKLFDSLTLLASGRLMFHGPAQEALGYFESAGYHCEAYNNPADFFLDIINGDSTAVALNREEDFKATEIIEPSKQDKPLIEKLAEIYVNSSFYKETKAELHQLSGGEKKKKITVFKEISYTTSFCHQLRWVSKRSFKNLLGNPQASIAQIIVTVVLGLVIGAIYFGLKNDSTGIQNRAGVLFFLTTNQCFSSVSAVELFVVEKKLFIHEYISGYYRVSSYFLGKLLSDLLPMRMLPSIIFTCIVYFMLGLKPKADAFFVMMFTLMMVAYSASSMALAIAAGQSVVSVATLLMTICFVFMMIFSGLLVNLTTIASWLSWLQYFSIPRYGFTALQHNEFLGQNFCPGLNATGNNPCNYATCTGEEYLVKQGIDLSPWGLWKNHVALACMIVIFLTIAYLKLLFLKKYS
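Times: 10 min at 25 °C | Test system: Two drug-resistant human cell lines, ABCG2 and ABCB1 | Quantity: 3 million cells/mL final, two lines in 1:1 ratio | Signal: Flow cytometry, 530 nm JC-1 signal | Dosing: Compound at 6.6 µM | Controls: Nicardipine and DMSO wells | Reagent: JC-1 as fluorescent efflux pump substrate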
EP2 modulator: modulates human prostaglandin E2 receptor EP2 signaling; EP2-expressing cells, cAMP HTRF FRET, PGE2 co-stimulation; induction, % at 25 µM; P43116; AID 940; actives 0.83% (n = 260,000);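 active means compounds whose cAMP rise, as percent of the full-agonist control response, exceeds 60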;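 further: rat C6 glioma line stably carrying human EP2 under a CMV promoter; the protocol text gives 20 µM as final concentration; 100% = response of wells given 1 µM PGE2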
ABCB1 block: blocks JC-1 efflux by human ABCB1 transporter | P08183 | CCRF-Adr cells, flow cytometry | inhibition, % at 6.6 µM | actives 0.067% (n = 190,000) | AID 1326; in the data active means inhibition above about 40%;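 further: 0% = vehicle and 100% = reference inhibitor; higher value means more JC-1 retained so stronger ABCB1 efflux block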
PGE2 EP2 inh: EP2 receptor (human) inhibition. P43116. C6 glioma cells expressing human EP2, cAMP TR-FRET; cells stimulated with saturating PGE2. inhibition, % at 25 µM. actives 0.52% (n = 260,000). AID 1422;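 active means percent inhibition above 40 after rounding to a whole number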;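 further: rat C6 glioma host cells with rolipram phosphodiesterase inhibitor present; the protocol text gives 20 µM as final concentration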
RBBP9 inh: human RBBP9 hydrolase inhibition. O75884. recombinant RBBP9, FP-Rh probe fluorescence polarization. inhibition, % at 7.94 µM. actives 0.2% (n = 220,000);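 active means inhibition above the campaign mean of all tested compounds plus 3 SD, cut at about 14% in these data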;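 further: plate controls were DMSO wells with RBBP9 for no effect and wells lacking RBBP9 protein for full effect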
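System: RBBP9 protein / Quantity: 2.5 µM RBBP9 dispensing solution, before mixing / Also added: Serine-hydrolase probe FP-Rh, 375 nM pre-mixing / Dosing: 7.94 µM single dose, 0.794% DMSO / Timing: enzyme-compound preincubation 30 min, then probe labeling 45 min, 25 °C / Signal: FP readout at 525/598 nm / Controls: DMSO-treated enzyme wells and wells lacking RBBP9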
ABCB1 single pt: inhibits human ABCB1 efflux, confirmed at single point | shares compounds with ABCG2 inh | CCRF-Adr cells, JC-1 efflux, flow cytometry | inhibition, % at 6.6 µM | actives 7% (n = 270);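 active means inhibition of pump activity above 50%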;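 further: 0% = DMSO and 100% = nicardipine full pump inhibition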
ABCG2 single pt: inhibits human ABCG2 efflux, confirmed at single point; shares compounds with ABCG2 inh; actives 6% (n = 270); AID 1453; IgMXP3 cells, JC-1 efflux, flow cytometry; inhibition, % at 6.6 µM;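 active means inhibition above 50%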;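 further: 0% = DMSO wells and 100% = nicardipine pump inhibitor wells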
IgMXP3 autofluor: IgMXP3 autofluorescence flag for ABCG2 confirmation; IgMXP3 cells, compound autofluorescence 488/530 nm, flow; active compounds read high; shares compounds with ABCG2 inh; actives 30% (n = 270); fluorescence at 6.6 µM; AID 1480;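 active means fluorescence in ABCG2-expressing cells above the plate's control-well mean plus 3 SD, cut at about 15 in these data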;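 further: median cell fluorescence with compound minus that of DMSO-treated control cells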
CCRF-Adr fluor: CCRF-Adr autofluorescence flag for ABCB1 confirmation; shares compounds with ABCG2 inh; CCRF-Adr cells, compound autofluorescence 488/530 nm, flow cytometry; active compounds read high; fluorescence at 6.6 µM; actives 30% (n = 270);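 active means fluorescence beyond the plate control mean plus 3 SD, with a fluorescence-to-maximum score over 2, cut at about 25 in these data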
RBBP9 inh conf: human RBBP9 inhibition, confirmation; actives 36% (n = 410); recombinant RBBP9, FP-Rh probe fluorescence polarization; AID 1537; inhibition, % at 7.94 µM; shares compounds with RBBP9 inh;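 active means inhibition above the hit cutoff derived for the primary screen, cut at about 15% in these data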;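 further: 0% = RBBP9 with DMSO and 100% = wells lacking RBBP9 protein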
The depositor's hits bear a star; . = no result given.

SMILES	ABCG2 inh	EP2 modulator	ABCB1 block	PGE2 EP2 inh	RBBP9 inh	RBBP9 inh conf	others
Cn1c(=O)c(NCCO)c2c3c(cccc31)C(=O)c1ccccc1-2	84*	8	7	25	63*	75*	ABCB1 single pt=0;ABCG2 single pt=20;IgMXP3 autofluor=13;CCRF-Adr fluor=8.3
COc1ccc(C)cc1NC(=O)CSc1nc2c(c(=O)n(C)c(=O)n2C)n1Cc1ccccc1	.	44	.	12	.	.
O=C(c1nccc2ccccc12)N1CCc2c(nc(N3CCOCC3)[nH]c2=O)C1	.	-318	.	.	.	.
COc1ccc(-c2cc(C)[nH]c(=S)c2C#N)cc1	.	-4	.	11	.	.
CCOC(=O)C1=C(CNCc2ccc(C)cc2)NC(=O)NC1c1cc(C)ccc1C (configuration not stated)	25	29	40	2	-7	.	ABCB1 single pt=15;ABCG2 single pt=13;IgMXP3 autofluor=-1.8;CCRF-Adr fluor=-4.6
O=C(c1cc2c(s1)CCCC2)n1cccn1	1	36	0	10	42*	11
CCCN1C(=O)/C(=C/c2ccc(N3CCCC3)c(C)c2)NC1=S	86*	-2	52*	0	-2	.	ABCB1 single pt=-29;ABCG2 single pt=-21;IgMXP3 autofluor=107*;CCRF-Adr fluor=137*
CCOc1nc(SCCOc2ccc(C)cc2)nc(N(C)C)n1	103*	38	3	12	-10	.	ABCB1 single pt=5;ABCG2 single pt=25;IgMXP3 autofluor=-1.3;CCRF-Adr fluor=-0.14
C=CCNC(=O)CCSc1nc(-c2ccc(OC)cc2)cc(C(F)(F)F)n1	.	-7	.	21	.	.
CN(C(=O)c1ccncc1)c1ccccc1	.	19	.	6	7	.
Cc1cc(C2=NNC(=NC3CC3)SC2)c(C)n1-c1ccccc1	0	-11	0	4	58*	22*
c1ccc(OCc2nc(-c3ccncc3)no2)cc1	111*	-22	3	11	-6	.	ABCB1 single pt=1;ABCG2 single pt=4;IgMXP3 autofluor=-1.5;CCRF-Adr fluor=-2.2
CCn1c(COc2ccc(Cl)c(C)c2)nnc1SCC(=O)Nc1sc(C)c(C)c1C#N	.	0	.	24	.	.
COc1ccc(C(=O)c2ccc(OC)c3cccc(O)c23)cc1OC	-1	-24	0	11	4	.
COCCNC(=O)C1CCN(S(=O)(=O)c2cc(OC)ccc2OC)CC1	.	0	.	13	.	.
CCCCOc1[nH]c2nc(-c3ccco3)n(Cc3ccco3)c(=N)c2c1C#N	3	-39	1	12	18*	11
CCC(C)c1ccc(NC(=S)NCCn2cc(Br)cn2)cc1 (configuration not stated)	126*	-40	7	7	-9	.	ABCB1 single pt=1;ABCG2 single pt=34;IgMXP3 autofluor=-1.7;CCRF-Adr fluor=-3.2
Cc1cc(C)n(-c2ccc(Cl)c(C(=O)Nc3cc(C(F)(F)F)ccc3Cl)n2)n1	116*	21	9	18	-1	.	ABCB1 single pt=5;ABCG2 single pt=15;IgMXP3 autofluor=-1.1;CCRF-Adr fluor=-1.5
CCCC(=O)N1CCN(c2ccc(NC(=O)c3ccc([N+](=O)[O-])o3)cc2Cl)CC1	0	-47	1	27	4	.
O=C(Nc1ccc(Br)cc1)C(=O)Nc1ccc2c(c1)OCCO2	.	-11	.	8	.	.
Cc1ccc(NC(=O)Nc2ccccc2)cc1[N+](=O)[O-]	95*	-35	17	10	-6	.	ABCB1 single pt=2;ABCG2 single pt=26;IgMXP3 autofluor=-0.99;CCRF-Adr fluor=-2.1
COc1ccc(CN2CCc3c(nc(N4CCCC4)[nH]c3=O)C2)c(O)c1	.	-22	.	9	.	.
CCOC(=O)C1=C(C)NC2=C(C(=O)CC(c3ccc(OC)c(OC)c3)C2)C1c1ccc(O)c(OC)c1 (configuration not stated)	.	5	.	4	.	.
CC(C)CCn1c(O)c(N=Nc2ccccn2)c2ccccc21	87*	37	2	9	-14	.	ABCB1 single pt=4;ABCG2 single pt=44;IgMXP3 autofluor=-1.1;CCRF-Adr fluor=-4.8
c1csc(C2Nc3cccc4cccc(c34)N2)c1	-2	-10	-1	11	30*	45*
SMILES	ABCG2 inh	EP2 modulator	ABCB1 block	PGE2 EP2 inh	RBBP9 inh	RBBP9 inh conf	others
Cc1ccc(NC(=S)N/N=C2\CC(C)(C)Oc3ccc(O)cc32)cc1	0	2	0	6	17*	11
CNC(=S)N(CCc1ccccc1C)Cc1cc2cc3c(cc2[nH]c1=O)OCCO3	.	-7	.	5	.	.
O=[N+]([O-])c1ccc(Sc2cccc[n+]2[O-])c2nonc12	.	-48	.	116*	19*	50*
Cc1c(C(=O)O)sc(S(=O)(=O)N2CCNCC2)c1C(=O)O	.	12	.	3	19*	6
CCCN1C(=O)/C(=C/c2c(NCCCOC(C)C)nc3c(C)cccn3c2=O)SC1=S	89*	5	62*	5	0	.	ABCB1 single pt=-3;ABCG2 single pt=-12;IgMXP3 autofluor=141*;CCRF-Adr fluor=178*
C=CC(=O)N=c1sc2ccccc2n1-c1ccccc1	0	32	0	4	2	.
O=C(NC1CCCC1)C(c1ccc(Cl)cc1)N(C(=O)c1ccco1)c1ccc2c(c1)OCO2 (configuration not stated)	.	9	.	13	.	.
Cc1cc(NS(=O)(=O)c2ccc(NC(=O)Nc3ccc(Cl)c(Cl)c3)cc2)no1	.	-110	.	8	.	.
CCOc1ccc(S(=O)(=O)NCCC(=O)OCN2C(=O)c3ccccc3C2=O)cc1	14	20	2	6	-6	.
CCOc1ccc(OCc2ccc(C(=O)OCc3ccccn3)o2)cc1	87*	6	3	.	-5	.	ABCB1 single pt=0;ABCG2 single pt=26;IgMXP3 autofluor=0.46;CCRF-Adr fluor=-2.7
CCC(=O)N=c1n(C)c2ccccc2n1CCOc1ccccc1	-1	35	0	10	16*	6
C[C@H]1CN(C(=O)c2cc(-c3ccc(F)cc3)n[nH]2)[C@@H](C)CN1Cc1ccco1	.	-79	.	.	.	.
Cc1cc(C)nc(SCc2ccc(C(=O)O)o2)n1	0	6	0	10	15*	5
CCOc1nc(NCCO)nc(Nc2ccc([N+](=O)[O-])cc2)n1	68	24	2	5	-8	.	ABCB1 single pt=-1;ABCG2 single pt=34;IgMXP3 autofluor=-1.4;CCRF-Adr fluor=-0.59
O=C(O)CCC(=O)NCCc1ccncc1	.	-5	.	5	.	.
NNC(=O)c1cc(-c2ccc(N)cc2)nc2ccc(Br)cc12	.	-41	.	9	15*	69*
Cc1ccc(S(=O)(=O)NCCC(c2ccc(F)cc2)c2ccco2)cc1 (configuration not stated)	22	58	4	3	-3	.
Cn1c(=O)c2c(nc(SCC(=O)N3c4ccccc4CCc4ccccc43)n2C)n(C)c1=O	2	19	2	-4	-3	.
